Calls of active or inactive are those of the source. The rule behind the calls is not given here.
Tests used:
MDA-MB-436 = assay: Antiproliferative activity against human MDA-MB-436 cells assessed as cell growth inhibition incubated for 7 days by CCK-8 assay; assay type: functional, cell-based; details: MDA-MB-436, 168 h
Summary of the method: (§1)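 Cells were sub-cultured at least twice and seeded for 24 h before dosing. Compounds came from 10 mM DMSO stocks, given as 10 points of 3-fold serial dilution starting at 10-20 μM. Incubation was about 7 days (Capan-1 13 days) at 37 °C, 5% CO2. Read-out was CCK-8 absorbance at 450 nm, as % growth versus DMSO wells (duplicate wells). IC50 was fitted by nonlinear regression; three independent experiments.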

CAPAN-1 = assay: Antiproliferative activity against human CAPAN-1 cells assessed as cell growth inhibition incubated for 13 days by CCK-8 assay; assay type: functional, cell-based; details: CAPAN-1, 312 h; summary of the method: as §1
[1] = target: von Hippel-Lindau disease tumor suppressor/Poly [ADP-ribose] polymerase 1 (Homo sapiens) (UniProt P09874+P40337); assay: Protac activity at VHL/PARP1 in human MDA-MB-436 cells assessed as reduction in PARP1 protein level at 1 uM incubated for 24 hrs by western blot analysis; assay type: cell-based
[2] = target: T1, Protein cereblon/Poly [ADP-ribose] polymerase 1 (Homo sapiens, UniProt P09874+Q96SW2); assay: Protac activity at CRBN/PARP1 in human MDA-MB-436 cells assessed as reduction in PARP1 protein level at 0.01 to 10 uM incubated for 12 hrs by western blot analysis; assay type: cell-based; details: dose microM 0.01-10, time 12.0 hrs
Summary of the method: (§2)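 MDA-MB-436 or SW620 cells dosed at 1, 10, 100, 1000 nM and 10 µM for 12 h; PARP1 assessed by western blot of RIPA lysates (20-30 µg protein), β-tubulin as loading control.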

[3] = target: T1, Protein cereblon/Poly [ADP-ribose] polymerase 1; assay: Protac activity at CRBN/PARP1 in human SW620 cells assessed as reduction in PARP1 protein level at 0.01 to 10 uM incubated for 12 hrs by western blot analysis; assay type: cell-based; details: SW-620, dose microM 0.01-10, time 12.0 hrs; summary of the method: as §2
[4] = target: T1, Protein cereblon/Poly [ADP-ribose] polymerase 1; assay: Protac activity at CRBN/PARP1 in human MDA-MB-436 cells assessed as induction of PARP1 degradation at 1 to 1000 nM incubated for 24 hrs by Western blot analysis; assay type: cell-based; details: dose nM 1-1000, time 24.0 hrs
Summary of the method: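 PARP1 immunoblot of MDA-MB-436 lysates after 24 h exposure at 1, 10, 100 and 1000 nM; RIPA lysis, 20-30 µg protein per lane, β-tubulin as loading control, band density normalized to DMSO control.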

[5] = target: T1, Protein cereblon/Poly [ADP-ribose] polymerase 1; assay: Protac activity at CRBN/PARP1 in human Capan1 cells assessed as induction of PARP1 degradation at 1 to 1000 nM incubated for 24 hrs by Western blot analysis; assay type: cell-based; details: CAPAN-1, dose nM 1-1000, time 24.0 hrs
Summary of the method: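 Capan-1 cells were treated 24 h (1-1000 nM, or a wider dose range for DC50). Lysis was in RIPA buffer with protease inhibitors, and 20-30 μg protein was blotted. PARP1 was normalized to β-tubulin and to DMSO control, quantified by densitometry. DC50 came from two independent experiments.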

[6] = target: Poly [ADP-ribose] polymerase 1 (Homo sapiens, UniProt P09874); assay: Inhibition of recombinant human C-terminal His-tagged PARP1 expressed in Sf9 insect cells preincubated for 20 mins in presence of activated DNA followed by […] addition and further incubated for 2 hrs by chemiluminescence assay
SW-620 = assay: Antitumor activity against SW-620 cells xenografted in Balb/c mouse assessed as tumor growth suppression at 50 mg/kg, po administered once daily for 5 days; assay type: functional, organism-based; details: time 5.0 day
Summary of the method: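 Male BALB/c nude mice carried SW620 xenografts (6×10^6 cells s.c.), randomized at ~150 mm³ (6 per group). TMZ 50 mg/kg was given orally once daily on days 0-4, 45 min after the partner drug. Partners were 5 or 10 mg/kg intraperitoneally or 10 mg/kg by oral gavage, daily for 5 days. Vehicle was 5% DMSO/20% PEG400/10% Cremophor EL/65% saline. Tumor volume and body weight were recorded 2-3 times weekly.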

[7] = Acute toxicity in Balb/c mouse xenografted with SW-620 cells assessed as mean weight loss at 50 mg/kg, po qd administered for 5 days measured on day 6 relative to control; assay type: organism-based; details: in vivo, 144 h, time 6 day
[8] = target: T1, Protein cereblon/Poly [ADP-ribose] polymerase 1; assay: Protac activity at CRBN/PARP1 in human MDA-MB-436 cells assessed as induction of PARP1 degradation at 10 nM incubated for 24 hrs by Western blot analysis relative to control; assay type: cell-based
Summary of the method: (§3)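 MDA-MB-436 cells (RPMI-1640, 10% FBS) seeded 24 h, then exposed to compound at 1, 10, 100 and 1000 nM for 24 h. Lysates in RIPA with protease inhibitors, 20-30 µg protein by SDS-PAGE, PARP1 immunoblot with β-tubulin loading control; PARP1/β-tubulin ratio normalized to DMSO control set at 100.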

[9] = target: T1, Protein cereblon/Poly [ADP-ribose] polymerase 1; assay: Protac activity at CRBN/PARP1 in human MDA-MB-436 cells assessed as induction of PARP1 degradation at 100 nM incubated for 24 hrs by Western blot analysis relative to control; assay type: cell-based; summary of the method: as §3
[10] = target: T1, Protein cereblon/Poly [ADP-ribose] polymerase 1; assay: Protac activity at CRBN/PARP1 in human MDA-MB-436 cells assessed as induction of PARP1 degradation at 1 uM incubated for 24 hrs by Western blot analysis relative to control; assay type: cell-based; summary of the method: as §3

T1 sequence (P09874 2-1014 limits assumed): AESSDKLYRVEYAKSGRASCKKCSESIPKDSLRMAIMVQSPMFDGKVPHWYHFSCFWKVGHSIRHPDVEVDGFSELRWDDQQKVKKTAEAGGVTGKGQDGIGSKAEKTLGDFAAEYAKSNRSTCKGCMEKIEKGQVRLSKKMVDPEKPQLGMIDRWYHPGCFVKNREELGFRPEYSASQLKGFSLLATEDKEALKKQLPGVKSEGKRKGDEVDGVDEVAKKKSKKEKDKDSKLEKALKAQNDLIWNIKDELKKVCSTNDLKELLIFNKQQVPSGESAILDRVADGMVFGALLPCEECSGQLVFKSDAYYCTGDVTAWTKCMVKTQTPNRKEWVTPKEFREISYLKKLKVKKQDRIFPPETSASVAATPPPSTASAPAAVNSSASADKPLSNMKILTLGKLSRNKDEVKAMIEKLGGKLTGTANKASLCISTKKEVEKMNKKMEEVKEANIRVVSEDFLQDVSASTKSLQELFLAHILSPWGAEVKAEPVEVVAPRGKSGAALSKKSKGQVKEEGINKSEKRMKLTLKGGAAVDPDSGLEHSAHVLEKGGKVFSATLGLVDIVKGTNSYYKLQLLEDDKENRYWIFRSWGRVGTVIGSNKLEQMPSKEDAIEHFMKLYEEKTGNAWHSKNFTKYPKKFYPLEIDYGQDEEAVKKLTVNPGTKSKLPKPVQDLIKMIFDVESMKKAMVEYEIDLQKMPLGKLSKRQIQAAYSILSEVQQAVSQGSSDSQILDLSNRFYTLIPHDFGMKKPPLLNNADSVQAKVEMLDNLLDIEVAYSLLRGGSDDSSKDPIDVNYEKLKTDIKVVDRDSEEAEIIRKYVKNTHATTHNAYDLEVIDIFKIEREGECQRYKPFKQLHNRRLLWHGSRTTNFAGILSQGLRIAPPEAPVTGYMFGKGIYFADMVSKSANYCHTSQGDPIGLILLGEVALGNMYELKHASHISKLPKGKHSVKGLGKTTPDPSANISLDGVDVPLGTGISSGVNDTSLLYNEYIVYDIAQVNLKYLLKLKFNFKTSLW
T1 sequence (Q96SW2 whole entry partner): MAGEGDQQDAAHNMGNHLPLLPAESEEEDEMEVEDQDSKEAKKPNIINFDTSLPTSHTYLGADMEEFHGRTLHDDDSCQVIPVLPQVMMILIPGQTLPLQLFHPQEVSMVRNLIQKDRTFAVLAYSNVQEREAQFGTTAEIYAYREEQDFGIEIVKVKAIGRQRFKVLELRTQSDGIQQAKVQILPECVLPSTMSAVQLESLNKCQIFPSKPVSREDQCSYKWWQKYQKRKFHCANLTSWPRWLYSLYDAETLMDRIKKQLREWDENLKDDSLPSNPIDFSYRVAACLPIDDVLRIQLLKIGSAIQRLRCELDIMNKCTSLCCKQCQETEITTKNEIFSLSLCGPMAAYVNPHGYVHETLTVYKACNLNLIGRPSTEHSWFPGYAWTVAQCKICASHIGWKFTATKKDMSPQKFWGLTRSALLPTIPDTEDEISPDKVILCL
von Hippel-Lindau disease tumor suppressor/Poly [ADP-ribose] polymerase 1 (Homo sapiens), sequence (P09874 whole entry, looked up): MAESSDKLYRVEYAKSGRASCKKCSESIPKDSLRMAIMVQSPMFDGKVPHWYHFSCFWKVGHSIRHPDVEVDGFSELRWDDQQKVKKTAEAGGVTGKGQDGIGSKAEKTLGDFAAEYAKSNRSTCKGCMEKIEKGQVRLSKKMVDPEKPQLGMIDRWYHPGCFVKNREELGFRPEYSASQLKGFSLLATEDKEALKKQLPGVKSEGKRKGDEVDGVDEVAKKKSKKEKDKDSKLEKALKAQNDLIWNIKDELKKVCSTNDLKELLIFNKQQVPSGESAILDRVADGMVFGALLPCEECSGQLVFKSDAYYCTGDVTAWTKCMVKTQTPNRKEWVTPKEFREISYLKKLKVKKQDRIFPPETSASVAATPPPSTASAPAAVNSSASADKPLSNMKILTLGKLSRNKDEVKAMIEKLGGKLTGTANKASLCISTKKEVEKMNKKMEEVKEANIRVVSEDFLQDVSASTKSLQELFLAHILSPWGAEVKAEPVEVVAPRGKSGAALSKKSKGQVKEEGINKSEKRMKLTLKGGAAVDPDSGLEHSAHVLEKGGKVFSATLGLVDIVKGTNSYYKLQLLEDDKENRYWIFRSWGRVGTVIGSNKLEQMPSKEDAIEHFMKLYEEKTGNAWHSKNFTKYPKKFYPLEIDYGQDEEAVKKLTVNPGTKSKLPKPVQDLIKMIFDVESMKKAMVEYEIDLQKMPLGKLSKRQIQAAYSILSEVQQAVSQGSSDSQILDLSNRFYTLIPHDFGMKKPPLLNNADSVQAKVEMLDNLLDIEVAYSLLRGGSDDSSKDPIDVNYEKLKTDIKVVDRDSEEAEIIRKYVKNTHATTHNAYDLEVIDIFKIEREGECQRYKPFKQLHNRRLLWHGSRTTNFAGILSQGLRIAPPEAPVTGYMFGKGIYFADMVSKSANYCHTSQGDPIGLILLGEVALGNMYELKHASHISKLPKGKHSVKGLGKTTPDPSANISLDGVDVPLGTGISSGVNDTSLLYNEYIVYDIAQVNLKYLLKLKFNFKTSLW
von Hippel-Lindau disease tumor suppressor/Poly [ADP-ribose] polymerase 1 (Homo sapiens), sequence (P40337 whole entry, looked up): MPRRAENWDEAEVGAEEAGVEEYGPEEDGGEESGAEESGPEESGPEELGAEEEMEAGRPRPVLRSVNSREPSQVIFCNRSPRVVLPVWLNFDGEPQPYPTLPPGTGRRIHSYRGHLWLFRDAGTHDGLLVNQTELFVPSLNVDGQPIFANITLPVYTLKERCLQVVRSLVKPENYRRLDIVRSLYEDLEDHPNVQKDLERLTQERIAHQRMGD
Poly [ADP-ribose] polymerase 1, sequence (P09874 whole entry): as the sequence (P09874 whole entry, looked up) above

Compound	IC50 (MDA-MB-436) [nM]	IC50 (CAPAN-1) [nM]	further results
O=C(CCCNC(=O)COc1cccc2c1C(=O)N(C1CCC(=O)NC1=O)C2=O)NCCCC(=O)N1CCN(C(=O)c2cc(Cc3n[nH]c(=O)c4ccccc34)ccc2F)CC1 (stereo unspecified)	5300	> 10000	–
O=C(CCCCC(=O)N1CCN(C(=O)c2cc(Cc3n[nH]c(=O)c4ccccc34)ccc2F)CC1)NCCNc1cccc2c1C(=O)N(C1CCC(=O)NC1=O)C2=O (stereo unspecified)	> 10000	> 10000	–
O=C(CCCNC(=O)COc1cccc2c1C(=O)N(C1CCC(=O)NC1=O)C2=O)NCCCCCC(=O)N1CCN(C(=O)c2cc(Cc3n[nH]c(=O)c4ccccc34)ccc2F)CC1 (stereo unspecified)	1200	3100	–
O=C(CCCCCNC(=O)CNc1cccc2c1C(=O)N(C1CCC(=O)NC1=O)C2=O)NCCCCCC(=O)N1CCN(C(=O)c2cc(Cc3n[nH]c(=O)c4ccccc34)ccc2F)CC1 (stereo unspecified)	1700	2200	–
O=C(CCCCCNC(=O)COc1cccc2c1C(=O)N(C1CCC(=O)NC1=O)C2=O)NCCCCCC(=O)N1CCN(C(=O)c2cc(Cc3n[nH]c(=O)c4ccccc34)ccc2F)CC1 (stereo unspecified)	950	1500	–
O=C(CCCNC(=O)CNc1cccc2c1C(=O)N(C1CCC(=O)NC1=O)C2=O)NCCCCCC(=O)N1CCN(C(=O)c2cc(Cc3n[nH]c(=O)c4ccccc34)ccc2F)CC1 (stereo unspecified)	2200	7100	–
Cc1ncsc1-c1ccc(CNC(=O)[C@@H]2C[C@@H](O)CN2C(=O)[C@@H](NC(=O)CNC(=O)CCCCCCCCCCC(=O)N2CCN(C(=O)c3cc(Cc4n[nH]c(=O)c5ccccc45)ccc3F)CC2)C(C)(C)C)cc1	1200	1600	Activity [1]: inactive
CN1C(=O)CCC(N2C(=O)c3cccc(NCCNC(=O)CCCCCCCCCCC(=O)N4CCN(C(=O)c5cc(Cc6n[nH]c(=O)c7ccccc67)ccc5F)CC4)c3C2=O)C1=O (stereo unspecified)	–	–	Activity [4]: inactive; Activity [5]: inactive; IC50 [6]: 2.64 nM
O=C(COc1cccc2c1C(=O)N(C1CCC(=O)NC1=O)C2=O)NCCCC(=O)N1CCN(C(=O)c2cc(Cc3n[nH]c(=O)c4ccccc34)ccc2F)CC1 (stereo unspecified)	> 10000	> 10000	–
O=C(CCCCCNC(=O)COc1cccc2c1C(=O)N(C1CCC(=O)NC1=O)C2=O)NCCCC(=O)N1CCN(C(=O)c2cc(Cc3n[nH]c(=O)c4ccccc34)ccc2F)CC1 (stereo unspecified)	1900	8700	–
Cn1nnc2c(C(N)=O)ncn2c1=O [TEMOZOLOMIDE]	–	–	Activity (SW-620): Active; Activity [7]: 9%
O=C(COc1cccc2c1C(=O)N(C1CCC(=O)NC1=O)C2=O)NCCCCCC(=O)N1CCN(C(=O)c2cc(Cc3n[nH]c(=O)c4ccccc34)ccc2F)CC1 (stereo unspecified)	9400	> 10000	–

Continued by falling IC50 (MDA-MB-436), values first:

IC50 (MDA-MB-436) [nM]	Compound	IC50 (CAPAN-1) [nM]	further results
830	O=C(CCCCCCC(=O)N1CCN(C(=O)c2cc(Cc3n[nH]c(=O)c4ccccc34)ccc2F)CC1)NCCNc1cccc2c1C(=O)N(C1CCC(=O)NC1=O)C2=O (stereo unspecified)	4100	–
710	CN(CCOCCOCCOCCOCCOCCOCCNc1cccc2c1C(=O)N(C1CCC(=O)NC1=O)C2=O)Cc1ccc(-c2[nH]c3cc(F)cc4c3c2CCNC4=O)cc1 (stereo unspecified)	950	Activity [2]: Active; Activity [3]: Active
680	Cc1ncsc1-c1ccc(CNC(=O)[C@@H]2C[C@@H](O)CN2C(=O)[C@@H](NC(=O)CCCNC(=O)CCCCCCCCCCC(=O)N2CCN(C(=O)c3cc(Cc4n[nH]c(=O)c5ccccc45)ccc3F)CC2)C(C)(C)C)cc1	870	Activity [1]: inactive
123	O=C(CCCCCCCCC(=O)N1CCN(C(=O)c2cc(Cc3n[nH]c(=O)c4ccccc34)ccc2F)CC1)NCCNc1cccc2c1C(=O)N(C1CCC(=O)NC1=O)C2=O (stereo unspecified)	495	–
120	Cc1ncsc1-c1ccc(CNC(=O)[C@@H]2C[C@@H](O)CN2C(=O)[C@@H](NC(=O)CCCCCNC(=O)CCCCCCCCCCC(=O)N2CCN(C(=O)c3cc(Cc4n[nH]c(=O)c5ccccc45)ccc3F)CC2)C(C)(C)C)cc1	170	Activity [1]: inactive
92	O=C(CCCCCCCCCCC(=O)N1CCN(C(=O)c2cc(Cc3n[nH]c(=O)c4ccccc34)ccc2F)CC1)NCCNc1cccc2c1CN(C1CCC(=O)NC1=O)C2=O (stereo unspecified)	194	–
65	O=C(CCCCCCCCCCC(=O)N1CCN(C(=O)c2cc(Cc3n[nH]c(=O)c4ccccc34)ccc2F)CC1)NCCCOCCOCCOCCCNc1cccc2c1C(=O)N(C1CCC(=O)NC1=O)C2=O (stereo unspecified)	154	–
64	O=C(CCCCCCCCCCC(=O)N1CCN(C(=O)c2cc(Cc3n[nH]c(=O)c4ccccc34)ccc2F)CC1)NCCOCCOCCNc1cccc2c1C(=O)N(C1CCC(=O)NC1=O)C2=O (stereo unspecified)	134	–
54	Cc1ncsc1-c1ccc(CNC(=O)[C@@H]2C[C@@H](O)CN2C(=O)[C@@H](NC(=O)CCCCCCCCCCC(=O)N2CCN(C(=O)c3cc(Cc4n[nH]c(=O)c5ccccc45)ccc3F)CC2)C(C)(C)C)cc1	87	Activity [1]: inactive
47	O=C(CCCCCCCCCCC(=O)N1CCN(C(=O)c2cc(Cc3n[nH]c(=O)c4ccccc34)ccc2F)CC1)NCCOCCNc1cccc2c1C(=O)N(C1CCC(=O)NC1=O)C2=O (stereo unspecified)	120	–
42	O=C(CCCCCCCCCCC(=O)N1CCN(C(=O)c2cc(Cc3n[nH]c(=O)c4ccccc34)ccc2F)CC1)NCCCCCCNc1cccc2c1C(=O)N(C1CCC(=O)NC1=O)C2=O (stereo unspecified)	110	–
39	O=C(CCCCCCCCCCC(=O)N1CCN(C(=O)c2cc(Cc3n[nH]c(=O)c4ccccc34)ccc2F)CC1)NCCCCNc1cccc2c1C(=O)N(C1CCC(=O)NC1=O)C2=O (stereo unspecified)	131	Activity [8]: 70%; Activity [9]: 90.5%; Activity [10]: 45%
35	O=C(CCCCCCCCCCC(=O)N1CCN(C(=O)c2cc(Cc3n[nH]c(=O)c4ccccc34)ccc2F)CC1)NCCNc1ccc2c(c1)C(=O)N(C1CCC(=O)NC1=O)C2=O (stereo unspecified)	159	–
29	O=C(CCCCCCCCCC(=O)N1CCN(C(=O)c2cc(Cc3n[nH]c(=O)c4ccccc34)ccc2F)CC1)NCCNc1cccc2c1C(=O)N(C1CCC(=O)NC1=O)C2=O (stereo unspecified)	264	–
25	O=C(CCCCCCCCCCCCC(=O)N1CCN(C(=O)c2cc(Cc3n[nH]c(=O)c4ccccc34)ccc2F)CC1)NCCNc1cccc2c1C(=O)N(C1CCC(=O)NC1=O)C2=O (stereo unspecified)	118	–
21	O=C(CCCCCCCCCCCC(=O)N1CCN(C(=O)c2cc(Cc3n[nH]c(=O)c4ccccc34)ccc2F)CC1)NCCNc1cccc2c1C(=O)N(C1CCC(=O)NC1=O)C2=O (stereo unspecified)	87	–
